Values joined by “and” are separate entries in the source; they are usually repeats but may differ in a detail not shown here. Equal entries are not always repeated.
System: Fibroblast
Experiment: Multiplex assay against human fibroblast
Format: toxicity, cell-based
Conditions: number of replicates 2
How it was run: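 Cells were classed with CellPathfinder machine-learning gating, first as Hoechst high-intensity objects or normal cells, then (normal cells) as healthy, pyknosed or fragmented nuclei, and finally (pyknosed cells) as mitotic or apoptotic. Staining of live cells at seeding used Hoechst33342, BioTracker Green Microtubule Cytoskeleton Dye, MitoTracker Red and Annexin V Alexa Fluor 680, with imaging on a CQ1 microscope at 37°C and 5% CO2 after compound addition. Tubulin, mitochondrial-mass and membrane-permeability phenotypes are per cents of healthy-nucleus cells.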

[1] = 12 h, 1 µM, compound concentration 1 uM
[2] = 12 h, 10 µM, compound concentration 10 uM
[3] = 24 h, 1 µM, compound concentration 1 uM
[4] = 24 h, 10 µM, compound concentration 10 uM
[5] = 48 h, 1 µM, compound concentration 1 uM
[6] = 48 h, 10 µM, compound concentration 10 uM

Question: For `O=C(Nc1ccnc(NC(=O)C2CC2)c1)c1c(Cl)cccc1Cl`, which “Population Apoptotic (%)” value [1] is on record?
Answer: 47% and 27%

Question: What about the “Population Fragmented Nuclei (%)” value [1] of the same compound?
Answer: 6% and 9%

Question: And the “Population Healthy Nuclei (%)” value [1]?
Answer: 65% and 67%

Question: What about the “Population Hoechst High Intensity Objects (%)” value [1] of the same compound?
Answer: 0%

Question: What about the “Population Membrane Permeable-Phenotype (%)” value [1] of the same compound?
Answer: 5% and 7%

Question: And the “Population Mitochondria Different-Phenotype (%)” value [1]?
Answer: 0%

Question: What about the “Population Mitotic Cells (%)” value [1] of the same compound?
Answer: 52% and 72%

Question: What about the “Population Normal (%)” value [1] of the same compound?
Answer: 100%

Question: And the “Population Pyknosed Nuclei (%)” value [1]?
Answer: 27% and 23%

Question: What about the “Population Tubulin-Different-Phenotype (%)” value [1] of the same compound?
Answer: 9% and 6%

Question: What about the “Total Cell Count” value [1] of the same compound?
Answer: 145 and 189

Question: What about the “Population Apoptotic (%)” value [2] of the same compound?
Answer: 55% and 72%

Question: What about the “Population Fragmented Nuclei (%)” value [2] of the same compound?
Answer: 9% and 14%

Question: And the “Population Healthy Nuclei (%)” value [2]?
Answer: 78% and 77%

Question: And the “Population Hoechst High Intensity Objects (%)” value [2]?
Answer: 0%

Question: And the “Population Membrane Permeable-Phenotype (%)” value [2]?
Answer: 2%

Question: What about the “Population Mitochondria Different-Phenotype (%)” value [2] of the same compound?
Answer: 0%

Question: And the “Population Mitotic Cells (%)” value [2]?
Answer: 44% and 27%

Question: What about the “Population Normal (%)” value [2] of the same compound?
Answer: 100%

Question: What about the “Population Pyknosed Nuclei (%)” value [2] of the same compound?
Answer: 11% and 8%

Question: What about the “Population Tubulin-Different-Phenotype (%)” value [2] of the same compound?
Answer: 7% and 6%

Question: And the “Total Cell Count” value [2]?
Answer: 244 and 215

Question: And the “Population Apoptotic (%)” value [3]?
Answer: 60% and 48%

Question: And the “Population Fragmented Nuclei (%)” value [3]?
Answer: 13% and 7%

Question: What about the “Population Healthy Nuclei (%)” value [3] of the same compound?
Answer: 60% and 70%

Question: What about the “Population Hoechst High Intensity Objects (%)” value [3] of the same compound?
Answer: 0%

Question: What about the “Population Membrane Permeable-Phenotype (%)” value [3] of the same compound?
Answer: 7%

Question: And the “Population Mitochondria Different-Phenotype (%)” value [3]?
Answer: 1% and 0%

Question: And the “Population Mitotic Cells (%)” value [3]?
Answer: 40% and 51%

Question: What about the “Population Normal (%)” value [3] of the same compound?
Answer: 100%

Question: And the “Population Pyknosed Nuclei (%)” value [3]?
Answer: 26% and 21%

Question: What about the “Population Tubulin-Different-Phenotype (%)” value [3] of the same compound?
Answer: 14% and 9%

Question: And the “Total Cell Count” value [3]?
Answer: 150 and 188

Question: And the “Population Apoptotic (%)” value [4]?
Answer: 59% and 70%

Question: And the “Population Fragmented Nuclei (%)” value [4]?
Answer: 8% and 17%

Question: What about the “Population Healthy Nuclei (%)” value [4] of the same compound?
Answer: 82% and 74%

Question: What about the “Population Hoechst High Intensity Objects (%)” value [4] of the same compound?
Answer: 0%

Question: What about the “Population Membrane Permeable-Phenotype (%)” value [4] of the same compound?
Answer: 2% and 3%

Question: What about the “Population Mitochondria Different-Phenotype (%)” value [4] of the same compound?
Answer: 0%

Question: What about the “Population Mitotic Cells (%)” value [4] of the same compound?
Answer: 40% and 29%

Question: What about the “Population Normal (%)” value [4] of the same compound?
Answer: 99%

Question: What about the “Population Pyknosed Nuclei (%)” value [4] of the same compound?
Answer: 9% and 8%

Question: What about the “Population Tubulin-Different-Phenotype (%)” value [4] of the same compound?
Answer: 4% and 8%

Question: And the “Total Cell Count” value [4]?
Answer: 232 and 213

Question: And the “Population Apoptotic (%)” value [5]?
Answer: 67% and 60%

Question: What about the “Population Fragmented Nuclei (%)” value [5] of the same compound?
Answer: 17% and 16%

Question: And the “Population Healthy Nuclei (%)” value [5]?
Answer: 53% and 65%

Question: And the “Population Hoechst High Intensity Objects (%)” value [5]?
Answer: 0%

Question: What about the “Population Membrane Permeable-Phenotype (%)” value [5] of the same compound?
Answer: 4% and 6%

Question: And the “Population Mitochondria Different-Phenotype (%)” value [5]?
Answer: 0%

Question: And the “Population Mitotic Cells (%)” value [5]?
Answer: 32% and 40%

Question: What about the “Population Normal (%)” value [5] of the same compound?
Answer: 99% and 100%

Question: What about the “Population Pyknosed Nuclei (%)” value [5] of the same compound?
Answer: 28% and 17%

Question: What about the “Total Cell Count” value [5] of the same compound?
Answer: 170 and 199

Question: What about the “Population Apoptotic (%)” value [6] of the same compound?
Answer: 56% and 44%

Question: And the “Population Fragmented Nuclei (%)” value [6]?
Answer: 9% and 24%

Question: What about the “Population Healthy Nuclei (%)” value [6] of the same compound?
Answer: 81% and 71%

Question: And the “Population Hoechst High Intensity Objects (%)” value [6]?
Answer: 0%

Question: What about the “Population Membrane Permeable-Phenotype (%)” value [6] of the same compound?
Answer: 2% and 1%

Question: What about the “Population Mitochondria Different-Phenotype (%)” value [6] of the same compound?
Answer: 0%

Question: And the “Population Mitotic Cells (%)” value [6]?
Answer: 43% and 55%

Question: What about the “Population Normal (%)” value [6] of the same compound?
Answer: 100%

Question: And the “Population Pyknosed Nuclei (%)” value [6]?
Answer: 9% and 3%

Question: What about the “Population Tubulin-Different-Phenotype (%)” value [6] of the same compound?
Answer: 10% and 8%

Question: What about the “Total Cell Count” value [6] of the same compound?
Answer: 239 and 229

Question: `CNS(=O)(=O)c1ccc(N(C)C)c(Nc2ncnc3cc(OC)c(OC)cc23)c1` was tested. Which “Population Apoptotic (%)” value [1] did it give?
Answer: 40% and 34%

Question: What about the “Population Fragmented Nuclei (%)” value [1] of the same compound?
Answer: 11% and 10%

Question: And the “Population Healthy Nuclei (%)” value [1]?
Answer: 55% and 63%

Question: What about the “Population Hoechst High Intensity Objects (%)” value [1] of the same compound?
Answer: 0%

Question: And the “Population Membrane Permeable-Phenotype (%)” value [1]?
Answer: 4% and 6%

Question: And the “Population Mitochondria Different-Phenotype (%)” value [1]?
Answer: 0%

Question: What about the “Population Mitotic Cells (%)” value [1] of the same compound?
Answer: 60% and 65%

Question: What about the “Population Normal (%)” value [1] of the same compound?
Answer: 100%

Question: What about the “Population Pyknosed Nuclei (%)” value [1] of the same compound?
Answer: 33% and 26%

Question: What about the “Population Tubulin-Different-Phenotype (%)” value [1] of the same compound?
Answer: 9% and 6%

Question: What about the “Total Cell Count” value [1] of the same compound?
Answer: 136 and 169

Question: And the “Population Apoptotic (%)” value [2]?
Answer: 41% and 28%

Question: And the “Population Fragmented Nuclei (%)” value [2]?
Answer: 13% and 8%

Question: And the “Population Healthy Nuclei (%)” value [2]?
Answer: 61% and 67%

Question: And the “Population Hoechst High Intensity Objects (%)” value [2]?
Answer: 0%

Question: What about the “Population Membrane Permeable-Phenotype (%)” value [2] of the same compound?
Answer: 4% and 6%

Question: What about the “Population Mitochondria Different-Phenotype (%)” value [2] of the same compound?
Answer: 1%

Question: What about the “Population Mitotic Cells (%)” value [2] of the same compound?
Answer: 58% and 71%

Question: And the “Population Normal (%)” value [2]?
Answer: 99% and 100%

Question: And the “Population Pyknosed Nuclei (%)” value [2]?
Answer: 24% and 23%

Question: What about the “Population Tubulin-Different-Phenotype (%)” value [2] of the same compound?
Answer: 22% and 16%

Question: What about the “Total Cell Count” value [2] of the same compound?
Answer: 206 and 246

Question: And the “Population Apoptotic (%)” value [3]?
Answer: 37% and 46%

Question: And the “Population Fragmented Nuclei (%)” value [3]?
Answer: 11% and 13%

Question: What about the “Population Healthy Nuclei (%)” value [3] of the same compound?
Answer: 54% and 60%

Question: And the “Population Hoechst High Intensity Objects (%)” value [3]?
Answer: 0%

Question: And the “Population Membrane Permeable-Phenotype (%)” value [3]?
Answer: 2% and 8%

Question: What about the “Population Mitochondria Different-Phenotype (%)” value [3] of the same compound?
Answer: 0% and 2%

Question: What about the “Population Mitotic Cells (%)” value [3] of the same compound?
Answer: 62% and 53%

Question: What about the “Population Normal (%)” value [3] of the same compound?
Answer: 99%

Question: What about the “Population Pyknosed Nuclei (%)” value [3] of the same compound?
Answer: 33% and 25%

Question: And the “Population Tubulin-Different-Phenotype (%)” value [3]?
Answer: 8% and 10%

Question: And the “Total Cell Count” value [3]?
Answer: 136 and 162

Question: What about the “Population Apoptotic (%)” value [4] of the same compound?
Answer: 56% and 43%

Question: What about the “Population Fragmented Nuclei (%)” value [4] of the same compound?
Answer: 11% and 10%

Question: And the “Population Healthy Nuclei (%)” value [4]?
Answer: 66% and 71%

Question: And the “Population Hoechst High Intensity Objects (%)” value [4]?
Answer: 0%

Question: And the “Population Membrane Permeable-Phenotype (%)” value [4]?
Answer: 7% and 2%

Question: And the “Population Mitochondria Different-Phenotype (%)” value [4]?
Answer: 2%

Question: What about the “Population Mitotic Cells (%)” value [4] of the same compound?
Answer: 43% and 56%

Question: What about the “Population Normal (%)” value [4] of the same compound?
Answer: 100% and 99%

Question: And the “Population Pyknosed Nuclei (%)” value [4]?
Answer: 22% and 17%

Question: What about the “Population Tubulin-Different-Phenotype (%)” value [4] of the same compound?
Answer: 20% and 12%

Question: And the “Total Cell Count” value [4]?
Answer: 207 and 220

Question: What about the “Population Apoptotic (%)” value [5] of the same compound?
Answer: 53% and 68%

Question: And the “Population Fragmented Nuclei (%)” value [5]?
Answer: 20% and 18%

Question: What about the “Population Healthy Nuclei (%)” value [5] of the same compound?
Answer: 59% and 65%

Question: And the “Population Hoechst High Intensity Objects (%)” value [5]?
Answer: 0%

Question: And the “Population Membrane Permeable-Phenotype (%)” value [5]?
Answer: 10% and 7%

Question: What about the “Population Mitochondria Different-Phenotype (%)” value [5] of the same compound?
Answer: 1%

Question: What about the “Population Mitotic Cells (%)” value [5] of the same compound?
Answer: 46% and 31%

Question: And the “Population Normal (%)” value [5]?
Answer: 99% and 100%

Question: What about the “Population Pyknosed Nuclei (%)” value [5] of the same compound?
Answer: 19% and 15%

Question: What about the “Population Tubulin-Different-Phenotype (%)” value [5] of the same compound?
Answer: 15% and 8%

Question: And the “Total Cell Count” value [5]?
Answer: 154 and 185

Question: What about the “Population Apoptotic (%)” value [6] of the same compound?
Answer: 62% and 75%

Question: What about the “Population Fragmented Nuclei (%)” value [6] of the same compound?
Answer: 17% and 14%

Question: And the “Population Healthy Nuclei (%)” value [6]?
Answer: 68% and 78%

Question: What about the “Population Hoechst High Intensity Objects (%)” value [6] of the same compound?
Answer: 0%

Question: And the “Population Membrane Permeable-Phenotype (%)” value [6]?
Answer: 6% and 3%

Question: What about the “Population Mitochondria Different-Phenotype (%)” value [6] of the same compound?
Answer: 2% and 3%

Question: And the “Population Mitotic Cells (%)” value [6]?
Answer: 37% and 25%

Question: And the “Population Normal (%)” value [6]?
Answer: 99% and 100%

Question: What about the “Population Pyknosed Nuclei (%)” value [6] of the same compound?
Answer: 14% and 7%

Question: What about the “Population Tubulin-Different-Phenotype (%)” value [6] of the same compound?
Answer: 12% and 11%

Question: And the “Total Cell Count” value [6]?
Answer: 193 and 207

From ChEMBL document CHEMBL5303300, “EUbOPEN Chemogenomics Library - Multiplex” (2023)
